Series [1] relates to Escherichia coli.
Series [2] deals with Escherichia coli. Nature of the series: Estimated rate of [3H]DHS uptake in Escherichia coli K12 (ATCC 25868). Format: functional. The arrangement: unit not given here. The gist of the method:
(§1)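 Cultures in tryptone-peptone broth at 37 °C with shaking, grown from OD600 ~0.05 to 0.20, then preexposed to antibiotic for 20 min at 37 °C. Cells pelleted, resuspended in equal volume fresh broth, pulsed 5.0 min at 37 °C with [3H]DHS (1.0 µCi/mL, 3.8 Ci/mmol). Samples filtered, washed with 0.1 M LiCl, scintillation counted. C50 = half-maximal rate estimated from dose-response curves.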

A short description of series [3]: Percent killing of the total Escherichia coli K12 (ATCC 25868) cells at the C50 concentration was determined. It counts as ADME.
Series [4] in a line: Lethal dose required to kill 90% of the Escherichia coli K12 (ATCC 25868) cell population. It counts as ADME. The gist of the method: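 E. coli K12 in tryptone-peptone broth at 37 °C, OD600 0.20, exposed 20 min at 37 °C to antibiotic; pellets resuspended to OD600 0.10–0.15 in TPB, serially diluted, plated on tryptone-peptone agar, colonies counted after overnight at 37 °C. Value is the concentration killing 90% of the population.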

The subject of series [5] is Escherichia coli. Nature of the series: Concentration required for half maximum rate of enhanced [3H]DHS (Dihydrostreptomycin) uptake in Escherichia coli K12 (ATCC 25868)was estimated from dose-response curves. Format: functional. The gist of the method: as §1
A short description of series [6]: Percent killing of the total Escherichia coli K12 (ATCC 25868)cells at the C50 concentration was determined. It counts as ADME.

In series [1], `CN1C(NC2OC(CO)C(OC(N)=O)C(O)C2NC(=O)CC(N)CCCN)=N[C@@H]2[C@H](O)CNC(=O)[C@H]21` (stereo not given in full) gave a C50 of 0.1 µM. The Uptake at C50 in series [2] was 4.1.
Consider `NC[C@H]1O[C@H](O[C@H]2[C@H](O)[C@@H](O[C@H]3O[C@H](CO)[C@@H](O)[C@H](N)[C@H]3O)[C@H](N)C[C@@H]2N)[C@H](O)[C@@H](O)[C@@H]1O` [KANAMYCIN A], for which the “Kill at C50” value in series [3] worked out at 93%. This molecule also displayed an LD90 in series [4] of 0.85 µM.
In series [1], `CN[C@H]1C[C@@H](N)[C@H](O)[C@@H](O[C@@H]2O[C@H](CO)[C@H](O)[C@H]3O[C@@]4(O[C@H]23)O[C@H]([C@H](N)CO)[C@H](O)[C@H](O)[C@H]4O)[C@@H]1O` gave a C50 of more than 50 µM.
Regarding `CNC1C(OC2OC(CO)C(N)C(O)C2O)OC2CC(N)C(OC3C(N)CC(NC(=O)C(O)CCN)C(O)C3O)OC2C1O` (stereo not given), the C50 in series [5] is 0.39 µM. For the same molecule, the “Kill at C50” value in series [3] is listed as 53%. Also, the LD90 in series [4] was found to be 1.2 µM. Besides, the Uptake at C50 in series [2] is 2.4.
In the case of `CNC1C(OC2OC(CO)C(N)C(O)C2O)OC2CC(NC(=O)CN)C(OC3C(N)CC(N)C(O)C3O)OC2C1O` (stereo not given), the “Kill at C50” value in series [3] is 53%. Also, the C50 in series [1] was 0.45 µM. This molecule returned an LD90 in series [4] of 0.83 µM. In addition, in series [2], the Uptake at C50 was 3.3.
Regarding `CNC1C(OC2OC(CO)C(N)C(O)C2O)OC2CC(N)C(OC3C(N)CC(NC(=O)CN)C(O)C3O)OC2C1O` (stereo not given), the C50 in series [5] was 1.1 µM. For the same molecule, in series [3], the “Kill at C50” value stood at 94%. In addition, the LD90 in series [4] was 0.84 µM. Also, the Uptake at C50 in series [2] was 2.1.
`NCCCCNCCCN`: the C50 in series [1] is more than 50 µM.
Regarding `COC1C(O)C(N)C(OC2OC([C@H](C)N)CCC2N)C(O)C1N(C)C(=O)CN` (stereo not given in full), the “Kill at C50” value in series [3] worked out at 93%. In addition, the C50 in series [1] came out at 0.86 µM. The same molecule displayed an LD90 in series [4] of 0.7 µM. Besides, in series [2], the Uptake at C50 is 5.6.
Regarding `NC[C@@H]1O[C@H](O[C@H]2[C@@H](O)[C@H](O[C@@H]3[C@@H](O)[C@H](N)C[C@H](N)[C@H]3O[C@H]3O[C@H](CN)[C@@H](O)[C@H](O)[C@H]3N)O[C@@H]2CO)[C@H](N)[C@@H](O)[C@@H]1O` [FRAMYCETIN], the “Kill at C50” value in series [3] was 82%. The molecule further yielded a C50 in series [1] of 0.34 µM. The same molecule came in with an LD90 in series [4] of 0.46 µM. Besides, in series [2], the Uptake at C50 is 1.6.
As for `NC[C@@H]1O[C@H](O[C@H]2[C@@H](O)[C@H](O[C@@H]3[C@@H](O)[C@H](N)C[C@H](N)[C@H]3O[C@H]3O[C@H](CO)[C@@H](O)[C@H](O)[C@H]3N)O[C@@H]2CO)[C@H](N)[C@@H](O)[C@@H]1O` [PAROMOMYCIN], in series [6], the “Kill at C50” value stood at 61%. Also, the C50 in series [1] stood at 0.32 µM. The molecule further had an LD90 in series [4] of 0.78 µM. Also, the Uptake at C50 in series [2] was 3.9.
In series [1], `CN[C@@H]1[C@H](O)[C@H](NC)[C@H]2O[C@@]3(O)C(=O)C[C@@H](C)O[C@H]3O[C@@H]2[C@H]1O` registered a C50 of more than 10 µM.
Turning to `NC[C@H]1O[C@H](O[C@H]2[C@H](O[C@@H]3O[C@H](CO)[C@@H](O)[C@H]3O)[C@@H](O)[C@H](N)C[C@@H]2N)[C@H](N)[C@@H](O)[C@@H]1O` [RIBOSTAMYCIN], in series [3], the “Kill at C50” value was 99%. Also, in series [1], the C50 is 1.2 µM. The molecule also registered an LD90 in series [4] of 0.17 µM. Besides, the Uptake at C50 in series [2] is 2.6.
Take `O=C(N[C@H](CO)[C@H](O)c1ccc([N+](=O)[O-])cc1)C(Cl)Cl`: in series [1], the C50 was more than 50 µM.
With `NCC1OC(OC2C(N)CC(NC(=O)C3(O)CCNC3)C(OC3OC(CO)C(O)C(N)C3O)C2O)C(N)CC1O` (stereo not given), in series [3], the “Kill at C50” value is on record as 65%. The same molecule displayed a C50 in series [1] of 0.12 µM. For the same molecule, in series [4], the LD90 turned out to be 0.31 µM. Moreover, the Uptake at C50 in series [2] was 4.4.
Regarding GENTAMICIN [listing 1 of 2 here], the C50 in series [1] came to 0.24 µM. Further, the Uptake at C50 in series [2] was 7.3.
Regarding `NC[C@H]1O[C@H](O[C@H]2[C@H](O)[C@@H](O[C@H]3O[C@H](CO)[C@@H](O)[C@H](N)[C@H]3O)[C@H](N)C[C@@H]2N)[C@H](N)[C@@H](O)[C@@H]1O` [BEKANAMYCIN], the “Kill at C50” value in series [6] amounted to 31%. This molecule gave a C50 in series [1] of 0.27 µM. Also, in series [4], the LD90 was 1.1 µM. In series [2], the Uptake at C50 is 6.8.
In turn, “4-Amino-N-[5-amino-4-(3-amino-6-aminomethyl-4,5-dihydroxy-tetrahydro-pyran-2-yloxy)-3-(3,4-dihydroxy-5-hydroxymethyl-tetrahydro-furan-2-yloxy)-2-hydroxy-cyclohexyl]-2-hydroxy-butyramide (Butirosin)” came in with a C50 in series [1] of 0.13 µM. Moreover, the Uptake at C50 in series [2] was 4.
`CN(C)[C@@H]1C(O)=C(C(N)=O)C(=O)[C@@]2(O)C(O)=C3C(=O)c4c(O)cccc4[C@@](C)(O)[C@H]3C[C@@H]12` showed a C50 in series [1] of more than 50 µM.
For the molecule `NC[C@@H]1O[C@@H](O[C@H]2[C@H](O)[C@@H](O[C@H]3O[C@H](CO)[C@@H](O)[C@H](N)[C@H]3O)[C@H](N)C[C@@H]2N)[C@@H](O)[C@H](O)[C@H]1O`, in series [1], the C50 worked out at 0.95 µM. In series [2], the Uptake at C50 was 3.5.
On to `NCC1CCC(N)C(OC2C(N)CC(N)C(OC3OC(CO)C(O)C(N)C3O)C2O)O1` (stereo not given), for which, in series [3], the “Kill at C50” value is on record as 74%. For the same molecule, the LD90 in series [4] turned out to be 0.89 µM. Also, the Uptake at C50 in series [2] is 8.1.
Take `CCN[C@@H]1C[C@H](N)[C@@H](O[C@H]2OC(CN)=CC[C@H]2N)[C@H](O)[C@H]1O[C@H]1OC[C@](C)(O)[C@H](NC)[C@H]1O` [NETILMICIN]: in series [3], the “Kill at C50” value was 86%. The molecule further returned a C50 in series [1] of 0.32 µM. For the same molecule, the LD90 in series [4] came out at 0.38 µM. In addition, the Uptake at C50 in series [2] was 5.8.
For the molecule `NC[C@@H]1O[C@H](O[C@H]2[C@@H](O)[C@H](O[C@@H]3[C@@H](O)[C@H](N)C[C@H](N)[C@H]3O[C@H]3O[C@H](CO)[C@@H](O)C[C@H]3N)O[C@@H]2CO)[C@H](N)[C@@H](O)[C@@H]1O[C@H]1O[C@H](CO)[C@@H](O)[C@H](O)[C@@H]1O` [LIVIDOMYCIN], the “Kill at C50” value in series [6] was 40%. This molecule also returned a C50 in series [1] of 0.18 µM. This molecule also registered an LD90 in series [4] of 0.87 µM. In addition, the Uptake at C50 in series [2] was 5.5.
Consider `NC[C@H]1O[C@H](O[C@@H]2[C@@H](O)[C@H](O[C@@H]3[C@H](O)[C@H](N)C[C@@H](N)[C@H]3O[C@H]3O[C@@H](CO)[C@@H](O)C[C@@H]3N)O[C@@H]2CO)[C@@H](N)[C@@H](O[C@H]2O[C@H](CO)[C@@H](O)[C@H](O)[C@@H]2O)[C@@H]1O`, for which, in series [3], the “Kill at C50” value worked out at 78%. Besides, the C50 in series [1] came out at 0.57 µM. The molecule also had an LD90 in series [4] of 0.88 µM. In addition, the Uptake at C50 in series [2] was 4.4.
`CNC1C(OC2OC(CO)C(N)C(O)C2O)OC2CC(NC(=O)C(O)CCN)C(OC3C(N)CC(N)C(O)C3O)OC2C1O` (stereo not given): the C50 in series [5] is 0.84 µM. Further, the “Kill at C50” value in series [3] stood at 93%. The molecule further returned an LD90 in series [4] of 0.72 µM. Moreover, in series [2], the Uptake at C50 is 2.6.
With GENTAMICIN [listing 2 of 2 here], in series [6], the “Kill at C50” value amounted to 72%. This molecule also gave an LD90 in series [4] of 0.43 µM.
In the case of `CN[C@@H]1[C@@H](O)[C@@H](O[C@@H]2[C@@H](O)[C@H](O[C@H]3OC(CN)=CC[C@H]3N)[C@@H](N)C[C@H]2N)OC[C@]1(C)O` [SISOMICIN], the “Kill at C50” value in series [3] is listed as 77%. In addition, the C50 in series [1] amounted to 0.31 µM. Besides, the LD90 in series [4] was found to be 0.49 µM. Further, the Uptake at C50 in series [2] was 7.
Consider `NCC1OC(OC2C(N)CC(NC(=O)C3(O)CNC3)C(OC3OC(CO)C(O)C(N)C3O)C2O)C(N)CC1O` (stereo not given), for which, in series [3], the “Kill at C50” value was determined as 50%. Moreover, the C50 in series [1] was 0.12 µM. The LD90 in series [4] turned out to be 0.63 µM. In addition, the Uptake at C50 in series [2] is 4.4.
